The text below walks through data of ChEMBL document CHEMBL3739314, “Discovery of Nanomolar Dengue and West Nile Virus Protease Inhibitors Containing a 4-Benzyloxyphenylglycine Residue” (J Med Chem, 2015).

The nature of test [1]: Inhibition of Dengue virus serotype-2 NS2B-NS3 protease using 2-Abz-Nle-Lys-Arg-Arg-Ser-(3-NO2)-Tyr-NH2 as substrate preincubated with protein for 15 mins followed by substrate addition measured for 15 mins by FRET assay. On the set-up: species or system dengue virus type 2. The procedure, abridged: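 DENV-2 NS2B-NS3 linked construct at 30 nM (15 nM in some cases), same pH 9 Tris buffer, 15 min preincubation and FRET read-out. Eight inhibitor concentrations spanned 0–1, 0–2, 0–6 or 0–50 μM, with substrate at 50 μM. IC50 was fitted from triplicates.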

Another test deals with Trypsin (Homo sapiens) (UniProt P07477+P07478+P35030). Nature of the test: Inhibition of trypsin (unknown origin) using Boc-Val-Pro-Arg-AMC as substrate at 25 uM preincubated with protein for 15 mins followed by substrate addition by continuous fluorimetric assay relative to control.
The test system of the next test is West Nile virus. Nature of the test: Inhibition of West Nile virus NS2B-NS3 protease using 2-Abz-Gly-Leu-Lys-Arg-Gly-Gly-[…]-Tyr-NH2 as substrate at 50 uM preincubated with protein for 15 mins followed by substrate addition measured for 15 mins by FRET assay. An outline of the steps: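 Linked WNV NS2B-NS3 protease (150 nM) was preincubated 15 min with inhibitor (50 μM final) in 50 mM Tris-HCl pH 9, 10% ethylene glycol, 0.0016% Brij 58. […] Percent inhibition was taken from the slope relative to the no-inhibitor control, in triplicate.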

The target in test [2] is Prothrombin (Homo sapiens) (UniProt P00734). Nature of the test: Inhibition of thrombin (unknown origin) using Boc-Val-Pro-Arg-AMC as substrate at 25 uM preincubated with protein for 15 mins followed by substrate addition measured for 10 mins by continuous fluorimetric assay relative to control.
The nature of test [3]: Inhibition of West Nile virus NS2B-NS3 protease using 2-Abz-Gly-Leu-Lys-Arg-Gly-Gly-[…]-Tyr-NH2 as substrate preincubated with protein for 15 mins followed by substrate addition measured for 15 mins by FRET assay. An outline of the steps:
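WNV NS2B-NS3 linked construct at 75 nM (40 nM in one case) in pH 9 Tris buffer, preincubated 15 min with eight inhibitor concentrations (ranges 0–1 up to 0–50 μM). Substrate was 50 μM, with FRET readout over 15 min. IC50 was fitted from triplicates.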

pIC50: −log10 of the molar value. Active and inactive are the calls of the source. The rule behind the calls is not given here.

Take `N=C(N)NCCC[C@H](NC(=O)c1cc2sccc2s1)C(=O)N[C@@H](CCCCN)C(=O)N[C@@H](C(N)=O)c1ccc(OCc2ccc(Cl)cc2)cc1`: in test [1], the pIC50 (commonly the negative decadic logarithm of the IC50, by convention in mol/L) is 6.77. The inhibition result (on Trypsin (Homo sapiens); in test [2]) was “inactive” throughout. Besides, the inhibition (commonly the relative decrease from the control value, in per cent) in the test with West Nile virus is 93.8%.

With `N=C(N)NCCC[C@H](NC(=O)c1ccc(Cl)s1)C(=O)N[C@@H](CCCCN)C(=O)N[C@@H](C(N)=O)c1ccc(OCc2ccc(Cl)cc2)cc1`, the negative logarithm of the IC50 (pIC50) was 6.95 in test [1] and 6.43 in test [3]. Moreover, the inhibition result (on Trypsin (Homo sapiens); in test [2]) was “inactive” in each case. The inhibition in the test on West Nile virus was determined as 99.6%.

Take `N=C(N)NCCC[C@H](NC(=O)c1nccs1)C(=O)N[C@@H](CCCCN)C(=O)N[C@@H](C(N)=O)c1ccc(OCc2c(Cl)cccc2Cl)cc1`: the pIC50 is 7.30 in test [1] and 6.78 in test [3]. Besides, the inhibition entry (at Trypsin (Homo sapiens); in test [2]) was “inactive” throughout. The inhibition with West Nile virus came to 99.1%.

`N=C(N)NCCC[C@H](NC(=O)c1ccco1)C(=O)N[C@@H](CCCCN)C(=O)N[C@@H](C(N)=O)c1ccc(OCc2ccccc2)cc1`: the pIC50 in test [1] was 6.32; in test [3], 6.29. The inhibition was 98.1% in the test with West Nile virus and less than 30% in test [2].

Turning to `COc1cccc(COc2ccc([C@@H](NC(=O)[C@H](CCCCN)NC(=O)[C@H](CCCNC(=N)N)NC(=O)c3ccccc3)C(N)=O)cc2)c1`, the values for the pIC50 in test [1] and in test [3] were 6.83 and 6.09, respectively. The figures for the inhibition (with West Nile virus; in test [2]) were 99% and less than 30%, respectively.

For the compound `N=C(N)NCCC[C@H](NC(=O)c1ccccc1C(F)(F)F)C(=O)N[C@@H](CCCCN)C(=O)N[C@@H](C(N)=O)c1ccc(OCc2ccccc2)cc1`, the pIC50 in test [1] is 6.52; in test [3], 6.36. Moreover, the inhibition in the test on West Nile virus is 98.7%; in test [2] it was less than 30%.

As to `N=C(N)NCCC[C@H](NC(=O)C1CC1)C(=O)N[C@@H](CCCCN)C(=O)N[C@@H](C(N)=O)c1ccc(OCc2ccccc2)cc1`, the negative logarithm of the IC50 (pIC50) in test [1] was 6.09; in test [3] it was 5.78. The inhibition in the test on West Nile virus is 100%; in test [2] it was less than 30%.

For the compound `N=C(N)NCCC[C@H](NC(=O)c1ccccc1)C(=O)N[C@@H](CCCCN)C(=O)N[C@@H](C(N)=O)c1ccc(OCc2ccc(C(F)(F)F)cc2)cc1`, the pIC50 is 7.16 in test [1] and 6.65 in test [3]. The inhibition in the test with West Nile virus was 99.7%; in test [2], less than 30%.

As to `N=C(N)NCCC[C@H](NC(=O)c1ccc(-c2cccs2)s1)C(=O)N[C@@H](CCCCN)C(=O)N[C@@H](C(N)=O)c1ccc(OCc2ccccc2)cc1`, the results for the pIC50 in test [1] and in test [3] were 6.43 and 6.37, respectively. Further, the inhibition with West Nile virus is 100%; in test [2], less than 30%.

For the compound `N=C(N)NCCC[C@H](NC(=O)c1ccccc1F)C(=O)N[C@@H](CCCCN)C(=O)N[C@@H](C(N)=O)c1ccc(OCc2ccccc2)cc1`, the results for the negative-log IC50 (pIC50) in test [1] and in test [3] were 6.47 and 5.89, respectively. For the same compound, the values for the inhibition (with West Nile virus; in test [2]) were 100% and less than 30%, respectively.

On to `N=C(N)NCCC[C@H](NC(=O)c1cc(-c2ccccc2)cs1)C(=O)N[C@@H](CCCCN)C(=O)N[C@@H](C(N)=O)c1ccc(OCc2ccccc2)cc1`, for which the pIC50 in test [1] was 6.52; in test [3], 6.40. Also, the results for the inhibition (with West Nile virus; in test [2]) were 98.6% and less than 30%, respectively.

As for `N=C(N)NCCC[C@H](NC(=O)c1cccs1)C(=O)N[C@@H](CCCCN)C(=O)N[C@@H](C(N)=O)c1ccc(OCc2ccc(F)cc2)cc1`, the negative-log IC50 (pIC50) is 7.21 in test [1] and 6.67 in test [3]. The inhibition entry (at Trypsin (Homo sapiens); in test [2]) was “inactive” throughout. Besides, the inhibition with West Nile virus is 101%.

As to `N=C(N)NCCC[C@H](NC(=O)c1ccccc1)C(=O)N[C@@H](CCCCN)C(=O)N[C@@H](C(N)=O)c1ccc(OCc2ccc(F)cc2)cc1`, the pIC50 in test [1] is 6.71; in test [3], 6.46. Further, the figures for the inhibition (in the test on West Nile virus; in test [2]) were 100% and less than 30%, respectively.

Regarding `N=C(N)NCCC[C@H](NC(=O)c1ccccc1)C(=O)N[C@@H](CCCCN)C(=O)N[C@@H](C(N)=O)c1ccc(OCc2ccc(Cl)c(Cl)c2)cc1`, the values for the pIC50 in test [1] and in test [3] were 6.75 and 6.21, respectively. For the same compound, the inhibition in the test on West Nile virus is 97.8%; in test [2], less than 30%.

In test [1], `CC(C)(C)c1ccc(COc2ccc([C@@H](NC(=O)[C@H](CCCCN)NC(=O)[C@H](CCCNC(=N)N)NC(=O)c3sccc3Cl)C(N)=O)cc2)cc1` gave a negative-log IC50 (pIC50) of 6.92. Also, the inhibition result (at Trypsin (Homo sapiens); in test [2]) was “inactive” in each case. For the same compound, in the test on West Nile virus, the inhibition was 85.2%.

`N=C(N)NCCC[C@H](NC(=O)c1cccs1)C(=O)N[C@@H](CCCCN)C(=O)N[C@@H](C(N)=O)c1ccc(OCc2ccccc2)cc1`: the pIC50 is 6.96 in test [1] and 6.53 in test [3]. Besides, the values for the inhibition (in the test on West Nile virus; in test [2]) were 98% and less than 30%, respectively.

For `N=C(N)NCCC[C@H](NC(=O)c1cc2sccc2s1)C(=O)N[C@@H](CCCCN)C(=O)N[C@@H](C(N)=O)c1ccc(OCc2ccccc2C(F)(F)F)cc1`, the pIC50 in test [1] was 6.71. Also, the inhibition entry (at Trypsin (Homo sapiens); in test [2]) was “inactive” in each case. Also, the inhibition in the test with West Nile virus amounted to 97.5%.

Consider `N=C(N)NCCC[C@H](NC(=O)c1sccc1Cl)C(=O)N[C@@H](CCCCN)C(=O)N[C@@H](C(N)=O)c1ccc(OCc2ccc(Cl)cc2)cc1`, for which the pIC50 in test [1] was 6.92; in test [3], 6.09. In addition, the inhibition entry (at Trypsin (Homo sapiens); in test [2]) was “inactive” each time. The inhibition in the test on West Nile virus came out at 99.3%.

As for `CC(C)(C)c1ccc(COc2ccc([C@@H](NC(=O)[C@H](CCCCN)NC(=O)[C@H](CCCNC(=N)N)NC(=O)c3cc4sccc4s3)C(N)=O)cc2)cc1`, the results for the pIC50 in test [1] and in test [3] were 6.80 and 4.80, respectively. For the same compound, the inhibition entry (at Trypsin (Homo sapiens); in test [2]) was “inactive” throughout. For the same compound, the inhibition in the test on West Nile virus came out at 94.1%.

`N=C(N)NCCC[C@H](NC(=O)C1CCC1)C(=O)N[C@@H](CCCCN)C(=O)N[C@@H](C(N)=O)c1ccc(OCc2ccccc2)cc1`: the pIC50 in test [1] was 6.20; in test [3], 6.36. Besides, the values for the inhibition (in the test with West Nile virus; in test [2]) were 98% and less than 30%, respectively.

Consider `N=C(N)NCCC[C@H](NC(=O)c1cccs1)C(=O)N[C@@H](CCCCN)C(=O)N[C@@H](C(N)=O)c1ccc(OCc2ccc(Br)cc2)cc1`, for which the pIC50 in test [1] is 7.15; in test [3], 6.82. Besides, the inhibition result (on Trypsin (Homo sapiens); in test [2]) was “inactive” in each case. For the same compound, in the test on West Nile virus, the inhibition worked out at 99.2%.

Take `N=C(N)NCCC[C@H](NC(=O)c1ccccc1)C(=O)N[C@@H](CCCCN)C(=O)N[C@@H](C(N)=O)c1ccc(OCC(=O)c2ccccc2)cc1`: the pIC50 in test [1] was 6.31; in test [3], 6.29. The figures for the inhibition (in the test on West Nile virus; in test [2]) were 98.8% and less than 30%, respectively.

In test [1], `N=C(N)NCCC[C@H](NC(=O)c1cc2ccccc2s1)C(=O)N[C@@H](CCCCN)C(=O)N[C@@H](C(N)=O)c1ccc(OCc2c(Cl)cccc2Cl)cc1` showed a negative-log IC50 (pIC50) of 6.74. Moreover, the inhibition result (on Trypsin (Homo sapiens); in test [2]) was “inactive” in each case. Further, the inhibition in the test on West Nile virus turned out to be 95.9%.

As to `N=C(N)NCCC[C@H](NC(=O)c1cc(-c2ccccc2)cs1)C(=O)N[C@@H](CCCCN)C(=O)N[C@@H](C(N)=O)c1ccc(OCc2c(Cl)cccc2Cl)cc1`, the negative-log IC50 (pIC50) in test [1] was 6.89; in test [3], 6.66. Further, the inhibition entry (on Trypsin (Homo sapiens); in test [2]) was “inactive” each time. Moreover, the inhibition in the test with West Nile virus was 98%.

Take `N=C(N)NCCC[C@H](NC(=O)c1ccccc1)C(=O)N[C@@H](CCCCN)C(=O)N[C@@H](C(N)=O)c1ccc(OCc2ccc(Cl)cc2)cc1`: the figures for the pIC50 in test [1] and in test [3] were 6.84 and 6.31, respectively. Further, the inhibition in the test with West Nile virus is 102%; in test [2] it was less than 30%.

In the case of `N=C(N)NCCC[C@H](NC(=O)c1nccs1)C(=O)N[C@@H](CCCCN)C(=O)N[C@@H](C(N)=O)c1ccc(OCc2ccccc2)cc1`, the negative logarithm of the IC50 (pIC50) in test [1] was 7.00; in test [3] it was 6.80. Moreover, the inhibition is 98.8% in the test on West Nile virus and less than 30% in test [2].

As to `N=C(N)NCCC[C@H](NC(=O)/C=C/c1ccc(Cl)cc1)C(=O)N[C@@H](CCCCN)C(=O)N[C@@H](C(N)=O)c1ccc(OCc2ccccc2)cc1`, the values for the pIC50 in test [1] and in test [3] were 6.14 and 6.43, respectively. The inhibition is 99.4% in the test on West Nile virus and less than 30% in test [2].

Take `N=C(N)NCCC[C@H](NC(=O)c1cc2ccccc2s1)C(=O)N[C@@H](CCCCN)C(=O)N[C@@H](C(N)=O)c1ccc(OCc2ccccc2C(F)(F)F)cc1`: the pIC50 in test [1] was 6.61. Also, the inhibition result (at Trypsin (Homo sapiens); in test [2]) was “inactive” each time. Further, the inhibition in the test on West Nile virus was 93.1%.
